# “And” between values parts separate entries of the source, which are not always exact repeats. Equal entries are not always repeated. Where no end group is shown, it is not given here. Cy5.5 = Cy5.5 fluorophore
# Tests used:
# p-HER2 = assay: Western blot p-HER2, SKBR3 cells; format: cell-based, Human; conditions: 48 h
# Summary of the method: (§1)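 SKBR3 cells (McCoy's) in 6-well plates at ~60% confluence got unlabeled test peptide at 5 or 100 μM. A tyrosine kinase inhibitor positive control was used at 1–1000 nM, alongside 1% DMSO and untreated controls. Cells were harvested at 48 h for Western blot. Antibodies covered total HER2, AKT and ERK1/2, phospho-HER2 (Tyr1248), phospho-AKT (pS473), phospho-ERK1/2 and tubulin.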
# p-AKT = assay: Western blot p-AKT, SKBR3 cells; format: cell-based, Human; conditions: 48 h
# Summary of the method: as §1
# p-ERK = assay: Western blot p-ERK, SKBR3 cells; format: cell-based, Human; conditions: 48 h
# Summary of the method: as §1
# HER2 on HT29 cells [1] = assay: Apparent association time constant by flow cytometry; format: binding, Human; conditions: 5 μM KSP*-Cy5.5, 4 °C, 0-60 min, from k = 0.14 min^−1
# HER2 on HT29 cells [2] = assay: Confocal fluorescence microscopy, HT29 cells; format: cell-based, Human; conditions: peptides 5 μM, 30 min, 4 °C
# Summary of the method: (§2)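 Cells were cultured at 37 °C, 5% CO2 with 10% FBS and 1% pen/strep: HT29 in McCoy's, SW480 in DMEM. After a PBS wash, cells got 5 μM Cy5.5-labeled test or control peptide for 30 min at 4 °C, were washed 3×, fixed in ice-cold 4% PFA for 10 min and mounted with DAPI. Imaging used Cy5.5 and DAPI filters. Intensities were quantified from 3 independent images.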
# HER2 on SW480 cells = assay: Confocal fluorescence microscopy, SW480 cells; format: cell-based, Human; conditions: peptides 5 μM, 30 min, 4 °C
# Summary of the method: as §2
# HER2 on HT29 cells [3] = assay: siRNA knockdown of HER2, HT29 cells; format: cell-based, Human; conditions: HT29 siCL vs siHER2; confocal; average of 3 images
# Summary of the method: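 HT29 cells were seeded at 30% confluence in McCoy's 5A with 10% FBS and no antibiotics. Next day they were transfected with HER2-targeting siRNA or a nontargeting pool, and knockdown was confirmed by Western blot. Cy5.5-labeled test peptide and AF488 anti-HER2 binding were imaged confocally, with intensities quantified from 3 independent images.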
# HER2 on HT29 cells [4] = assay: Co-localization of peptide and anti-HER2 antibody binding, HT29 cells; format: cell-based, Human; conditions: KSP*-Cy5.5 5 μM, 1 h, 4 °C, then anti-HER2 and AF488 secondary
# Summary of the method: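 HT29 cells got 5 μM Cy5.5-labeled test peptide first (1 h, 4 °C), at under 10 μM to limit interference with antibody binding. Cells were washed, fixed in 4% PFA for 5 min, then stained with primary anti-HER2 and AF488 secondary. Co-localization was scored as Pearson's correlation coefficient.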
# [5] = test system: HER2 in colonic adenomas of CPC;Apc mice; assay: In vivo NIR endoscopic imaging of mouse colonic dysplasia, topical peptide; conditions: topical 100 μM, 1.5 mL
# Summary of the method: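 Cy5.5-labeled peptides, 100 μM in 1.5 mL, were delivered into the colon through the endoscope instrument channel and left 5 min. The colon was rinsed 3× with tap water before NIR imaging with a small animal endoscope. Imaging was repeated 2–3 days later with the control peptide. Target-to-background ratios came from mean ROI intensities.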
# [6] = test system: HER2 in colonic adenomas of CPC;Apc mice; assay: In vivo NIR endoscopic imaging of mouse colonic dysplasia, systemic peptide; conditions: n = 4, i.v. tail vein, 200 μL of 300 μM
# Summary of the method: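 Isoflurane-anaesthetized CPC;Apc mice received 200 μL of 300 μM Cy5.5-labeled test peptide via tail vein. NIR endoscopy was done before injection for baseline, then after injection until maximum signal. The adenoma-to-normal intensity ratio came from regions of interest at each time point.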
# [7] = test system: HER2 overexpressed by mouse colonic dysplasia; assay: Peptide immunofluorescence on mouse colonic adenoma sections; conditions: 2 μM, 10 min, RT, confocal
# Summary of the method: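 Serial 5-μm sections of formalin-fixed mouse colonic adenoma were incubated with 2 μM Cy5.5-labeled test or control peptide for 10 min at RT. Sections were washed 3× with PBS and mounted with DAPI for confocal imaging. Adjacent sections were H&E stained.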
# [8] = test system: HER2 overexpressed by human proximal colonic neoplasia; assay: Peptide immunofluorescence on FFPE human proximal colon specimens; conditions: KSP*-Cy5.5 5 μM, 10 min, RT
# Summary of the method: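 FFPE 5-μm sections were deparaffinized, then antigen-retrieved in 10 mM sodium citrate, 0.05% Tween, pH 6.0, at boiling then sub-boiling for 15 min. They were blocked with protein serum for 15 min at RT and stained with 5 μM Cy5.5-labeled test peptide for 10 min at RT. After PBS washes, anti-HER2 was applied overnight at 4 °C. Mean intensity was read from three 20×20 μm² epithelial boxes per image, avoiding saturated regions. Analysis used log2 transform if needed, one-way ANOVA with Tukey comparisons, and Pearson's coefficient for co-localization.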
# Flo1-HER2 cells = assay: Confocal microscopy of FITC-labeled lead peptides with Flo1-HER2 cells; format: cell-based; conditions: 10 μM, 4 °C, 1 h, quadruplicate, data log base 2
# Summary of the method: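 Flo1-HER2 cells (DMEM + G418) and Q-hTERT control cells (Keratinocyte-SFM), ~7500 cells on coverslips, were grown to ~70% confluence and washed with cold PBS. They got 10 μM FITC-labeled peptide for 1 h at 4 °C, were washed 3×, fixed in ice-cold 4% PFA for 10 min and mounted with DAPI. Confocal imaging used a 63× oil objective, in quadruplicate.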
# dysplastic polyps = conditions: FITC-labeled, topical application, patients; cited from earlier work
# [9] = molecular target: Human epidermal growth factor receptor 2 (HER2), endogenous on human cells and tissue (human, UniProt P04626 23-1255); assay: flow cytometry on cells
# [10] = lapatinib 1, 25, 100, 1000 nM, concentration dependent
# [11] = human proximal colon FFPE, n = 30, mean ± sem
molecule,measurement,setting,value
"CS(=O)(=O)CCNCc1ccc(-c2ccc3ncnc(Nc4ccc(OCc5cccc(F)c5)c(Cl)c4)c3c2)o1 [lapatinib, reference compound]",Expression of p-HER2,p-HER2; [10],reduced expression
same,Expression of p-AKT,p-AKT; [10],reduced expression
same,Expression of p-ERK,p-ERK; [10],reduced expression
KSPNPRF [KSP*],"Apparent association time constant, as time",HER2 on HT29 cells [1],7.1 min
same,Phosphorylation of HER2 (p-HER2),"p-HER2; KSP* 5 and 100 μM, Tyr1248",no change
same,Phosphorylation of AKT (p-AKT),"p-AKT; KSP* 5 and 100 μM, pS473",no change
same,Phosphorylation of ERK (p-ERK),p-ERK; KSP* 5 and 100 μM,no change
KSPNPRF [KSP*-Cy5.5],Binding to cell surface,HER2 on HT29 cells [2],binds to the surface
same,Binding to cell surface,HER2 on SW480 cells,binds to the surface
same,Binding to siCL treated control cells compared to siHER2 knockdown cells,HER2 on HT29 cells [3],significantly greater
same,"Co-localization with anti-HER2-AF488, Pearson's coefficient",HER2 on HT29 cells [4],0.74
same,"Apparent association time constant, as time",HER2 on HT29 cells [1],7.1 min and 7.14 min
same,NIR fluorescence at flat adenoma,[5],increased intensity with visible crypt-like structures
same,NIR fluorescence at polypoid adenoma,[5],increased intensity
same,Time of peak T/B ratio (mean intensity),[6],100 min
same,Staining of normal colon,[7],Minimal staining
same,"Co-localization with anti-HER2-AF488, Pearson's correlation coefficient","[8]; human colonic dysplasia, then anti-HER2",0.50
same,"Mean fluorescence intensity, hyperplastic polyps","[8]; human proximal colon FFPE, n = 12, mean ± sem",0.12 ± 0.08
same,"Mean fluorescence intensity, sessile serrated adenomas","[8]; human proximal colon FFPE, n = 13, mean ± sem",6.07 ± 0.73
same,"Mean fluorescence intensity, normal",[8]; [11],2.72 ± 0.31
same,"Mean fluorescence intensity, sporadic adenomas",[8]; [11],11.9 ± 0.61
KSPNPRF,Mean fluorescence intensity (rank among top 5 peptides),Flo1-HER2 cells,highest mean fluorescence intensity
PPSNFKR [PPS*-Cy5.5],Binding to cell surface,HER2 on HT29 cells [2],minimal binding
same,Binding to cell surface,HER2 on SW480 cells,minimal binding
same,NIR fluorescence at flat adenoma,[5],minimal signal
same,NIR fluorescence at polypoid adenoma,[5],minimal signal
same,Staining of normal colon,[7],Minimal staining
VRPMPLQ,Binding in vivo on dysplastic polyps,dysplastic polyps,specific binding was validated
KSPNPRFGGGSK(Cy5.5)-NH2 [KSP*-Cy5.5 (KSPNPRF peptide labeled with Cy5.5 via a GGGSK linker)],Kd,[9],0.021 µM

# Source: article PMC5384256 (Bioconjugate chemistry, 2015)
